{"source": "ChEMBL document CHEMBL4354800", "about": "“Amphiphilic nebramine-based hybrids Rescue legacy antibiotics from intrinsic resistance in multidrug-resistant Gram-negative bacilli” (Eur J Med Chem, 2019)", "type_in_all_cases": "functional", "key": {"Acinetobacter baumannii [1]": {"system": "Acinetobacter baumannii", "assay": "Synergistic antibacterial activity against multidrug-resistant Acinetobacter baumannii AB027 assessed as fractional inhibitory concentration index in presence of rifampicin incubated for 18 hrs by broth dilution method"}, "Pseudomonas aeruginosa [2]": {"system": "Pseudomonas aeruginosa", "assay": "Potentiation of minocycline-induced antibacterial activity against MDR/XDR Pseudomonas aeruginosa isolate PA260-97103 harboring GyrA T83I mutant assessed as fold reduction in minocycline MIC at 7.5 uM incubated for 18 hrs by broth microdilution method"}, "Enterobacter cloacae": {"system": "Enterobacter cloacae", "assay": "Potentiation of rifampicin-induced antibacterial activity against Enterobacter cloacae 117029 assessed as fold reduction in rifampicin MIC at 7.5 uM incubated for 18 hrs by broth dilution method", "in_short": "(§1)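 Antibiotic MIC determined by CLSI broth microdilution (MHB, 5 × 10^5 CFU/mL, 18 h, 37 °C), once alone and once with a fixed concentration of the adjuvant. Potentiation is the ratio of the antibiotic MIC alone to its MIC in the presence of the adjuvant.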"}, "Pseudomonas aeruginosa [3]": {"system": "Pseudomonas aeruginosa", "assay": "Potentiation of rifampicin-induced antimicrobial activity against MDR/XDR Pseudomonas aeruginosa isolate PA262-101856 harboring GyrA Thr83Ile mutant assessed as rifampicin MIC50 incubated for 18 hrs by broth microdilution method (reference value: 8 microg/ml)", "details": "isolate PA262-101856, 18 h"}, "Pseudomonas aeruginosa [4]": {"system": "Pseudomonas aeruginosa", "assay": "Potentiation of rifampicin-induced antimicrobial activity against MDR/XDR Pseudomonas aeruginosa isolate PA260-97103 harboring GyrA Thr83Ile mutant assessed as rifampicin MIC80 incubated for 18 hrs by broth microdilution method (reference value: 16 microg/ml)", "details": "isolate PA260-97103, 18 h"}, "Pseudomonas aeruginosa [5]": {"system": "Pseudomonas aeruginosa", "assay": "Potentiation of minocycline-induced antibacterial activity against MDR/XDR Pseudomonas aeruginosa isolate 91433 devoid of GyrA T83I mutant assessed as fold reduction in minocycline MIC at 7.5 uM incubated for 18 hrs by broth microdilution method"}, "Pseudomonas aeruginosa [6]": {"system": "Pseudomonas aeruginosa", "assay": "Potentiation of rifampicin-induced antimicrobial activity against MDR/XDR Pseudomonas aeruginosa isolate 101885 harboring GyrA Thr83Ile mutant assessed as rifampicin MIC50 incubated for 18 hrs by broth microdilution method (reference value: 8 microg/ml)", "details": "isolate 101885, 18 h"}, "Acinetobacter baumannii [7]": {"system": "Acinetobacter baumannii", "assay": "Antimicrobial activity against multidrug-resistant Acinetobacter baumannii AB027 incubated for 18 hrs by broth dilution method", "details": "AB027, 18 h", "in_short": "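Broth microdilution per CLSI: overnight cultures set to 0.5 McFarland in saline, diluted 1:50 in Mueller-Hinton broth to a final 5 × 10^5 CFU/mL, added to 2-fold serial dilutions, incubated 18 h at 37 °C; MIC is the lowest concentration without visible turbidity, confirmed at 590 nm.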"}, "Acinetobacter baumannii [8]": {"system": "Acinetobacter baumannii", "assay": "Synergistic antibacterial activity against multidrug-resistant Acinetobacter baumannii AB030 assessed as fractional inhibitory concentration index in presence of rifampicin incubated for 18 hrs by broth dilution method"}, "Acinetobacter baumannii [9]": {"system": "Acinetobacter baumannii", "assay": "Synergistic antibacterial activity against multidrug-resistant Acinetobacter baumannii AB031 assessed as fractional inhibitory concentration index in presence of minocycline incubated for 18 hrs by broth dilution method"}, "Pseudomonas aeruginosa [10]": {"system": "Pseudomonas aeruginosa", "assay": "Potentiation of minocycline-induced antibacterial activity against MDR/XDR Pseudomonas aeruginosa isolate PA259-96918 harboring GyrA T83I mutant assessed as fold reduction in minocycline MIC at 7.5 uM incubated for 18 hrs by broth microdilution method"}, "Pseudomonas aeruginosa [11]": {"system": "Pseudomonas aeruginosa", "assay": "Potentiation of moxifloxacin-induced antibacterial activity against MDR/XDR Pseudomonas aeruginosa isolate PA264-104354 harboring GyrA T83I mutant assessed as fold reduction in moxifloxacin MIC at 7.5 uM incubated for 18 hrs by broth microdilution method", "in_short": "(§2)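 CLSI broth microdilution. Overnight cultures were set to 0.5 McFarland in saline, diluted 1:50 in Mueller-Hinton broth to a final 5 × 10^5 CFU/mL, and incubated 18 h at 37 °C against 2-fold antibiotic dilutions. A fixed adjuvant level was present throughout. MIC = lowest concentration with no visible turbidity, confirmed at 590 nm. Potentiation = fold drop in antibiotic MIC versus antibiotic alone.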"}, "Pseudomonas aeruginosa [12]": {"system": "Pseudomonas aeruginosa", "assay": "Antimicrobial activity against XDR Pseudomonas aeruginosa PA264 infected in Galleria mellonella larvae assessed as survival rate at 100 mg/kg administered 2 hrs post-inoculation measured after 18 hrs relative to control", "in_short": "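G. mellonella larvae were injected with ~5 CFU of P. aeruginosa PA264 (10 µL of 5 × 10^2 CFU/mL in PBS) and held 2 h at 37 °C. A single 10 µL injection followed: monotherapy or rifampicin + compound (25+25, 50+50 or 75+75 mg/kg), with PBS as control. Larvae kept at 37 °C were scored every 6 h to 24 h; dead = no response to touch. n = 30 (two runs of 15); Kaplan-Meier.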"}, "Klebsiella pneumoniae [13]": {"system": "Klebsiella pneumoniae", "assay": "Potentiation of rifampicin-induced antibacterial activity against Klebsiella pneumoniae 116381 assessed as fold reduction in rifampicin MIC at 4.1 uM incubated for 18 hrs by broth dilution method", "in_short": "as §1"}, "Escherichia coli [14]": {"system": "Escherichia coli", "assay": "Synergistic antibacterial activity against Escherichia coli 94474 assessed as fractional inhibitory concentration index in presence of rifampicin incubated for 18 hrs by broth dilution method", "in_short": "(§3)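 Checkerboard titration of the adjuvant against the antibiotic, run under the CLSI microdilution conditions (MHB, 5 × 10^5 CFU/mL, 18 h, 37 °C). Each agent's FIC is its MIC in combination divided by its MIC alone; FICI is the sum of the two FICs. FICI ≤0.5 was read as synergy, >0.5–4.0 as no interaction, and >4.0 as antagonism.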"}, "Klebsiella pneumoniae [15]": {"system": "Klebsiella pneumoniae", "assay": "Antimicrobial activity against Klebsiella pneumoniae 113250 incubated for 18 hrs by broth dilution method", "details": "Klebsiella pneumoniae, 113250, 18 h", "in_short": "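CLSI broth microdilution. Overnight cultures were adjusted to 0.5 McFarland in saline, diluted 1:50 in Mueller-Hinton broth, and inoculated at a final 5 × 10^5 CFU/mL. Compounds were tested as 2-fold serial dilutions and incubated 18 h at 37 °C. MIC was the lowest concentration with no visible turbidity, confirmed by absorbance at 590 nm.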"}, "Acinetobacter baumannii [16]": {"system": "Acinetobacter baumannii", "assay": "Synergistic antibacterial activity against multidrug-resistant Acinetobacter baumannii AB110193 assessed as fractional inhibitory concentration index in presence of rifampicin incubated for 18 hrs by broth dilution method"}, "Escherichia coli [17]": {"system": "Escherichia coli", "assay": "Synergistic antibacterial activity against Escherichia coli ATCC 25922 assessed as fractional inhibitory concentration index in presence of minocycline incubated for 18 hrs by broth dilution method", "in_short": "as §3"}, "Klebsiella pneumoniae [18]": {"system": "Klebsiella pneumoniae", "assay": "Synergistic antibacterial activity against Klebsiella pneumoniae 113250 assessed as fractional inhibitory concentration index in presence of rifampicin incubated for 18 hrs by broth dilution method", "in_short": "as §3"}, "Escherichia coli [19]": {"system": "Escherichia coli", "assay": "Synergistic antibacterial activity against Escherichia coli 107115 assessed as fractional inhibitory concentration index in presence of minocycline incubated for 18 hrs by broth dilution method", "in_short": "as §3"}, "Acinetobacter baumannii [20]": {"system": "Acinetobacter baumannii", "assay": "Synergistic antibacterial activity against multidrug-resistant Acinetobacter baumannii ATCC 17978 assessed as fractional inhibitory concentration index in presence of rifampicin incubated for 18 hrs by broth dilution method"}, "Klebsiella pneumoniae [21]": {"system": "Klebsiella pneumoniae", "assay": "Potentiation of minocycline-induced antibacterial activity against Klebsiella pneumoniae 113254 assessed as fold reduction in minocycline MIC at 4.1 uM incubated for 18 hrs by broth dilution method", "in_short": "as §1"}, "Pseudomonas aeruginosa [22]": {"system": "Pseudomonas aeruginosa", "assay": "Potentiation of rifampicin-induced antibacterial activity against wild type Pseudomonas aeruginosa PAO1 assessed as fold reduction in rifampicin MIC at 9 uM incubated for 18 hrs by broth microdilution method", "in_short": "as §2"}}, "data": [{"compound": "COc1c(N2C[C@@H]3CCCN(CCCCCCCCCCCCO[C@@H]4[C@@H](O)[C@H](N)C[C@H](N)[C@H]4O[C@H]4O[C@H](CN)[C@@H](O)C[C@H]4N)[C@@H]3C2)c(F)cc2c(=O)c(C(=O)O)cn(C3CC3)c12.Cl.Cl.Cl.Cl.Cl", "values": [{"measurement": "fractional inhibitory concentration index (FICI)", "setting": "Acinetobacter baumannii [1]", "value": "0.031 - 0.047"}, {"measurement": "fold change (FC)", "setting": "Pseudomonas aeruginosa [2]", "value": 32}, {"measurement": "fold change (FC)", "setting": "Enterobacter cloacae", "value": ">=128"}, {"measurement": "MIC50", "setting": "Pseudomonas aeruginosa [3]", "value": 0.06, "unit": "µg/mL"}, {"measurement": "MIC80", "setting": "Pseudomonas aeruginosa [4]", "value": 0.13, "unit": "µg/mL"}, {"measurement": "fold change (FC)", "setting": "Pseudomonas aeruginosa [5]", "value": 32}, {"measurement": "MIC50", "setting": "Pseudomonas aeruginosa [6]", "value": 0.06, "unit": "µg/mL"}, {"measurement": "MIC", "setting": "Acinetobacter baumannii [7]", "value": "> 256", "unit": "µg/mL"}, {"measurement": "fractional inhibitory concentration index (FICI)", "setting": "Acinetobacter baumannii [8]", "value": "0.031 - 0.281"}, {"measurement": "fractional inhibitory concentration index (FICI)", "setting": "Acinetobacter baumannii [9]", "value": ">1"}, {"measurement": "fold change (FC)", "setting": "Pseudomonas aeruginosa [10]", "value": 32}, {"measurement": "fold change (FC)", "setting": "Pseudomonas aeruginosa [11]", "value": 16}]}, {"compound": "Cl.Cl.Cl.Cl.Cl.NC[C@H]1O[C@H](O[C@H]2[C@H](OCCCCCCCCCCCCN3CCN(c4cc5c(cc4F)c(=O)c(C(=O)O)cn5C4CC4)CC3)[C@@H](O)[C@H](N)C[C@@H]2N)[C@H](N)C[C@@H]1O", "values": [{"measurement": "survival at 100 mg/kg", "setting": "Pseudomonas aeruginosa [12]", "value": 0, "unit": "%"}, {"measurement": "fold change (FC)", "setting": "Klebsiella pneumoniae [13]", "value": ">=128"}, {"measurement": "fractional inhibitory concentration index (FICI)", "setting": "Escherichia coli [14]", "value": "0.004 - 0.035"}, {"measurement": "MIC", "setting": "Klebsiella pneumoniae [15]", "value": 128, "unit": "µg/mL"}, {"measurement": "fractional inhibitory concentration index (FICI)", "setting": "Acinetobacter baumannii [16]", "value": "0.016 - 0.031"}, {"measurement": "fractional inhibitory concentration index (FICI)", "setting": "Escherichia coli [17]", "value": 0.504}, {"measurement": "fractional inhibitory concentration index (FICI)", "setting": "Klebsiella pneumoniae [18]", "value": 0.039}, {"measurement": "fractional inhibitory concentration index (FICI)", "setting": "Escherichia coli [19]", "value": 0.133}, {"measurement": "fractional inhibitory concentration index (FICI)", "setting": "Acinetobacter baumannii [20]", "value": 0.016}, {"measurement": "fold change (FC)", "setting": "Klebsiella pneumoniae [21]", "value": 2}]}, {"compound": "Cl.Cl.Cl.Cl.Cl.Cl.NC[C@H]1O[C@H](O[C@H]2[C@H](OCCCCCCCCCCN3CCN(Cc4cccc5ccccc45)CC3)[C@@H](O)[C@H](N)C[C@@H]2N)[C@H](N)C[C@@H]1O", "values": [{"measurement": "fold change (FC)", "setting": "Pseudomonas aeruginosa [22]", "value": 256}]}]}
